From publication PMC3149845 (The Journal of neuroscience : the official journal of the …, 2011)
Peptide text beside a SMILES is read from it.

Tests used:
hTas1R2/hTas1R3 = target: T1, hTas1R2/hTas1R3 (Homo sapiens, UniProt Q8TE23); experiment: Ca2+ mobilization, wild type human sweet taste receptor; type: cell-based; conditions: for response in dose-response experiment: HEK293E cells with Gα16-gust44; for Bottom (B) of sigmoid dose-response fit / Top (T) of sigmoid dose-response fit: ΔF/F normalized to maximum response of hTas1R2/hTas1R3 to neotame
T1 sequence (Q8TE23 20-839): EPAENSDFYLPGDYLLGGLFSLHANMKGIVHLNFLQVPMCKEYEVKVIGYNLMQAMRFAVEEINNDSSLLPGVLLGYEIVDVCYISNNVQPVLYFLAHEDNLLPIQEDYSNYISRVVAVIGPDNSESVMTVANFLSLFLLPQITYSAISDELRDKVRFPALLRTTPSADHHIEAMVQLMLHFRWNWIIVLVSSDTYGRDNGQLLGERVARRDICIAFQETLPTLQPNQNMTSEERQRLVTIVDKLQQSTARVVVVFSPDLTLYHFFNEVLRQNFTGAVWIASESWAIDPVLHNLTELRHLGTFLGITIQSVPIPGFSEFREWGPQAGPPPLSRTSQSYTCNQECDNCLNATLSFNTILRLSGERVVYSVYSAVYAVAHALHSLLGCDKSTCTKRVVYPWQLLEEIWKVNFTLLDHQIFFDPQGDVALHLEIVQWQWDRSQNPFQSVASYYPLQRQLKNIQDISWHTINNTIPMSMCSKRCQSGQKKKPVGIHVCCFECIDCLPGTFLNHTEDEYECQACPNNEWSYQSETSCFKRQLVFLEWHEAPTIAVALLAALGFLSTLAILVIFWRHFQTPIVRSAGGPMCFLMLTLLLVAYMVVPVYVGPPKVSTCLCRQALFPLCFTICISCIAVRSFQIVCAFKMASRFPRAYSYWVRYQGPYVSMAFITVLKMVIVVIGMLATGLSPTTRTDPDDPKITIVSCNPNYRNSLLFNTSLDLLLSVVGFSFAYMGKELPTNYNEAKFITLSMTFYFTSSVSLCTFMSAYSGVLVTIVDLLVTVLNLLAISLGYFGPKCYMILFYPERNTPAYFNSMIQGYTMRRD
T1 sequence (Q7RTX0 21-852 partner): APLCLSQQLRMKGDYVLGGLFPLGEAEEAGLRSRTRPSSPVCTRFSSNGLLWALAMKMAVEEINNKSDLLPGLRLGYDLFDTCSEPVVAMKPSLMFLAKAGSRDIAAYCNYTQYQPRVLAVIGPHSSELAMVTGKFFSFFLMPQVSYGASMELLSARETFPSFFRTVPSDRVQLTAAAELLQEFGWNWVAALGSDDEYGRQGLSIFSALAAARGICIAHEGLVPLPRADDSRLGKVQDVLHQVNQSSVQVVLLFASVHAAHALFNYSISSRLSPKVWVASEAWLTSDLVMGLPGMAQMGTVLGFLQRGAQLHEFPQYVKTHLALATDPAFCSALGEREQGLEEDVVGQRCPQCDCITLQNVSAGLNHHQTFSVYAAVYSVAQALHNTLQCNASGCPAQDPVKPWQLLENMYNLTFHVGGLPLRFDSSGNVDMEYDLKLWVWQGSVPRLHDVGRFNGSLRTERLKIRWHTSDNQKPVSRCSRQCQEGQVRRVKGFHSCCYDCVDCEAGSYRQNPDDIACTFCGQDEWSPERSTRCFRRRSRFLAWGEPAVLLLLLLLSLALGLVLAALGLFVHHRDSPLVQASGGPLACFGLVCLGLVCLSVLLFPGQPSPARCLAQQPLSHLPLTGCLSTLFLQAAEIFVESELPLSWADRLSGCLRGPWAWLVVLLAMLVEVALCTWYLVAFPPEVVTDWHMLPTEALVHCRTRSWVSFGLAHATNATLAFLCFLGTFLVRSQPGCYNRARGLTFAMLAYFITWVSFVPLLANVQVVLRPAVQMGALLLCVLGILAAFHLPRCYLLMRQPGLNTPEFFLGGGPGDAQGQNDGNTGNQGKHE
In short: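 HEK293E cells (Opti-MEM, 5% FBS, 37°C) were seeded at 50,000/well and cotransfected with Tas1R plasmids and Gα16-gust44 (0.06 μg each per well). Medium changed at 20 h; assayed 24 h later after 1 h loading with 3 μm Fluo-4 AM in HBSS/20 mm HEPES. Fluorescence (ex 488/em 525 nm) read 2 s apart; tastant added at 30 s, 150 s further. Peak ΔF/F sigmoid-fitted; three independent experiments.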

smTas1R2/hTas1R3 = target: T2, smTas1R2/hTas1R3 (Saimiri sciureus, UniProt A3QP08); experiment: Ca2+ mobilization, mismatched receptor; type: cell-based, human/squirrel monkey; conditions: aspartame 10mM, neotame 1mM, sucralose 2 mM, D-tryptophan 5mM, sucrose 150mM
T2 sequence (A3QP08 20-834): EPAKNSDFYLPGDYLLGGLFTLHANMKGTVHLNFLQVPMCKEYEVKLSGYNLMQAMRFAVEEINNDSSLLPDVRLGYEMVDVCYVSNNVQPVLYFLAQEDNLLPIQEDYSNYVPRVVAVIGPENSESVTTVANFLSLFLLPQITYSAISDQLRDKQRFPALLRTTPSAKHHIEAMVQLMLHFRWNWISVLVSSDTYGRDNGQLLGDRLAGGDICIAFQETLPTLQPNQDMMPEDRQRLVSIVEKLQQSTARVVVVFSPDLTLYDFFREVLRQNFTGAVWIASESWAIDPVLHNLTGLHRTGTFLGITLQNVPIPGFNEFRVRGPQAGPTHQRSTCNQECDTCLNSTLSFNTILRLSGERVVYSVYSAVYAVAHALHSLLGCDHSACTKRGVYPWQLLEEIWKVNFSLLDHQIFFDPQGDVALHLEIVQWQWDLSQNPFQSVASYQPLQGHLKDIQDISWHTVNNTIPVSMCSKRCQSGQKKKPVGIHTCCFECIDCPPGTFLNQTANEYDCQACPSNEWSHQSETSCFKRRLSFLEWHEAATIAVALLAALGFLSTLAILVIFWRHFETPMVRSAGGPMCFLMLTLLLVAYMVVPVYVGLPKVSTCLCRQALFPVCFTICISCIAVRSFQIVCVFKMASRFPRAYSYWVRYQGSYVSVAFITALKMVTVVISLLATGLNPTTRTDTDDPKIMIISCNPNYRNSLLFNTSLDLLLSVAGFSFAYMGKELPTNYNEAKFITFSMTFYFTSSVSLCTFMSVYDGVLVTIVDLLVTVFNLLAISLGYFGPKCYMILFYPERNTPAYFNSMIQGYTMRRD
T2 sequence (Q7RTX0 21-852 partner): T1 sequence (Q7RTX0 21-852 partner)
In short: (§1)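 HEK293E cells grown at 37°C in Opti-MEM with 5% FBS and seeded at 50,000/well. Cells co-lipofected with Tas1R plasmids and Gα16-gust44 (0.06 μg each per well); medium changed at 20 h, assayed 24 h later. Cells loaded 1 h with Fluo-4 AM in HEPES-buffered HBSS. Tastant added at 30 s; fluorescence (ex 488/em 525 nm) read every 2 s for 150 s more. ΔF/F normalised to human receptor maximal sucralose response; mean ± SEM, three independent experiments.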

[1] = test system: All the human and squirrel monkey mutants; experiment: Ca2+ mobilization, control response of all mutants; type: cell-based; conditions: sucralose 2 mM
In short: as §1

Row | SMILES | EC50 (hTas1R2/hTas1R3) [mM] | response in dose-response experiment (hTas1R2/hTas1R3) | Bottom (B) of sigmoid dose-response fit (hTas1R2/hTas1R3) | Top (T) of sigmoid dose-response fit (hTas1R2/hTas1R3) | calcium response to sweetener (smTas1R2/hTas1R3) | calcium response to the control sweetener [1]
1 | COC(=O)[C@H](Cc1ccccc1)NC(=O)[C@@H](N)CC(=O)O [aspartame, L-α-aspartly-L-phenylalanine methyl ester] (H-Asp-Phe-OMe) | 5 | good response | 7.074 | 73.32 | – | –
2 | OC[C@H]1O[C@H](O[C@]2(CCl)O[C@H](CCl)[C@@H](O)[C@@H]2O)[C@H](O)[C@@H](O)[C@H]1Cl [sucralose] | – | – | – | – | remained intact or reduced | significant level of response
3 | COC(=O)[C@H](Cc1ccccc1)NC(=O)[C@H](CC(=O)O)NCCC(C)(C)C [neotame] | – | good response | −165.1 | 92.82 | – | –
